{
  "source": "ChEMBL document CHEMBL1123985",
  "about": "“Oral absorption of cephalosporin antibiotics. 1. Synthesis, biological properties, and oral bioavailability of 7-(arylacetamido)-3-chloro cephalosporins in animals” (J Med Chem, 1988)",
  "key": {"[1]": {"assay": "Mean plasma levels in rats 1 hr after iv administration of 100 mg/kg of probenecid 5 min prior to test compound", "type": "ADME, organism-based", "design": "dose 100 mg/kg, route intravenous", "settings": "rat, read-out: Plasma levels", "how_it_was_run": "(§1)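 Rats, jugular vein cannulated (two per group), test compound iv 20 mg/kg; probenecid 100 mg/kg iv 5 min before in treated groups. Heparinized plasma sampled at 5, 20, 40 min and 1, 2, 3 h, assayed microbiologically (B. subtilis agar well). AUC 0-3 h in μg min/mL; half-life in min.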"}, "Streptococcus pyogenes [2]": {"system": "Streptococcus pyogenes", "assay": "Minimum inhibitory concentration against C203 strain of Streptococcus pyogenes"}, "Canis familiaris [3]": {"system": "Canis familiaris", "assay": "Area under plasma concentration vs time curve observed in female mongrel dogs after, iv administration of single 15 mg/kg dose", "type": "ADME, organism-based, Canis lupus familiaris", "design": "dose 15 mg/kg, route intravenous", "settings": "dog, in vivo", "how_it_was_run": "(§2)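 Six female mongrel dogs (14-23 kg) fasted overnight, bladder catheterized; single 15 mg/kg solution doses by stomach tube (in water, total 500 mL) or cephalic vein (saline or pH 6.0 NaCl/phosphate/acetate buffer). Plasma sampled at intervals; activity by disk-plate agar diffusion against E. coli MB 3804, standards in dog serum or buffer. AUC μg min/mL, mean ± SEM; BA from iv vs po AUC and urinary recovery.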"}, "[4]": {"assay": "Percent of urinary recovery in rats after, sc administration of single 20 mg/kg dose in solution (N,range)", "type": "ADME, organism-based", "design": "dose 20 mg/kg, route subcutaneous", "settings": "rat, urine, read-out: Recovery", "how_it_was_run": "(§3)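 Male Wistar rats (200-300 g), jugular-cannulated, upper GI emptied by light cycle; 20 mg/kg in saline (6 mg/mL) sc or orally. Urine collected in wire-bottom cages, assayed by B. subtilis agar well method. Mean ± SD recovery with N and range; bioavailability = oral over mean sc recovery.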"}, "Staphylococcus aureus [5]": {"system": "Staphylococcus aureus", "assay": "Minimum inhibitory concentration against 3055 strain of Staphylococcus aureus"}, "[6]": {"assay": "Area under plasma concentration vs time curve observed in rats for 0-3 h", "type": "ADME", "design": "time < 3 hr", "settings": "rat", "how_it_was_run": "as §1"}, "[7]": {"assay": "Oral bioavailability in Rhesus monkey", "type": "ADME, organism-based, Macaca mulatta", "settings": "in vivo", "how_it_was_run": "(§4)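 Rhesus monkeys, adult males, six animals per compound, each given drug orally and iv; fasted overnight. Single 30 mg/kg solution doses, by nasogastric tube (in water) or saphenous vein (in isotonic lactated Ringer). Plasma sampled at intervals, frozen at -70 °C, antibacterial activity by microbiological assay. AUC in μg min/mL; oral bioavailability from oral vs iv AUC.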"}, "Staphylococcus aureus [8]": {"system": "Staphylococcus aureus", "assay": "Minimum inhibitory concentration against S13E strain of Staphylococcus aureus", "type": "functional"}, "Escherichia coli": {"system": "Escherichia coli", "assay": "Minimum inhibitory concentration against EC14 strain Escherichia coli", "type": "functional"}, "[9]": {"system": "Staphylococcus epidermidis", "assay": "Minimum inhibitory concentration against 222 strain of Staphylococcus epidermidis", "type": "functional"}, "[10]": {"assay": "Area under plasma concentration vs time curve observed in Rhesus monkeys after, iv administration of single 30 mg/kg dose", "type": "ADME, organism-based, Macaca mulatta", "design": "dose 30 mg/kg, route intravenous", "settings": "rhesus monkey", "how_it_was_run": "as §4"}, "[11]": {"assay": "Half-life of the compound", "type": "ADME", "how_it_was_run": "as §1"}, "[12]": {"assay": "Bioavailability in rat", "type": "ADME, organism-based", "settings": "in vivo", "how_it_was_run": "as §3"}, "Klebsiella aerogenes": {"system": "Klebsiella aerogenes", "assay": "Minimum inhibitory concentration against EB17 strain of Enterobacter aerogenes", "type": "functional"}, "Salmonella": {"system": "Salmonella", "assay": "Minimum inhibitory concentration against X514 strain of Salmonella", "type": "functional"}, "Staphylococcus aureus [13]": {"system": "Staphylococcus aureus", "assay": "Minimum inhibitory concentration against X1.1 strain of Staphylococcus aureus", "type": "functional"}, "[14]": {"assay": "Percent of urinary recovery in rats after, oral administration of single 20 mg/kg dose in solution (N,range)", "type": "ADME, organism-based", "design": "dose 20 mg/kg, route oral", "settings": "rat, urine, read-out: Recovery", "how_it_was_run": "as §3"}, "Canis familiaris [15]": {"system": "Canis familiaris", "assay": "Area under plasma concentration vs time curve observed in female mongrel dogs after, oral administration of single 15 mg/kg dose", "type": "ADME, organism-based, Canis lupus familiaris", "design": "dose 15 mg/kg, route oral", "settings": "dog, in vivo", "how_it_was_run": "as §2"}, "[16]": {"assay": "Mean plasma levels in rats 2 hr after iv administration of 100 mg/kg of probenecid 5 min prior to test compound", "type": "ADME, organism-based", "design": "dose 100 mg/kg, route intravenous", "settings": "rat, read-out: Plasma levels", "how_it_was_run": "as §1"}, "[17]": {"assay": "Mean plasma levels in rats 40 min after iv administration of 100 mg/kg of probenecid 5 min prior to test compound", "type": "ADME, organism-based", "design": "dose 100 mg/kg, route intravenous", "settings": "rat, read-out: Plasma levels", "how_it_was_run": "as §1"}, "[18]": {"assay": "Mean plasma levels in rats 20 min after iv administration of 100 mg/kg of probenecid 5 min prior to test compound", "type": "ADME, organism-based", "design": "dose 100 mg/kg, route intravenous", "settings": "rat, read-out: Plasma levels", "how_it_was_run": "as §1"}, "Staphylococcus aureus [19]": {"system": "Staphylococcus aureus", "assay": "Minimum inhibitory concentration against V41 strain of Staphylococcus aureus", "type": "functional"}, "Haemophilus influenzae [20]": {"system": "Haemophilus influenzae", "assay": "Minimum inhibitory concentration against res 76 strain of Haemophilus influenzae", "type": "functional"}, "Klebsiella pneumoniae": {"system": "Klebsiella pneumoniae", "assay": "Minimum inhibitory concentration against X68 strain of Klebsiella pneumoniae", "type": "functional"}, "Streptococcus pneumoniae [21]": {"system": "Streptococcus pneumoniae", "assay": "Minimum inhibitory concentration against park strain of Streptococcus pneumoniae"}, "[22]": {"assay": "Oral bioavailability in dog (female mongrel)", "type": "ADME, organism-based, Canis lupus familiaris", "settings": "in vivo", "how_it_was_run": "as §2"}, "[23]": {"assay": "Mean plasma levels in rats at a time 5 min after iv administration of 100 mg/kg of probenecid 5 min prior to test compound", "type": "ADME, organism-based", "design": "dose 100 mg/kg, route intravenous", "settings": "rat, read-out: Plasma levels", "how_it_was_run": "as §1"}, "[24]": {"system": "Staphylococcus epidermidis", "assay": "Minimum inhibitory concentration against Epil strain of Staphylococcus epidermidis", "type": "functional"}, "[25]": {"assay": "Mean plasma levels in rats 3h after intravenous administration of 20 mg/kg of compound", "type": "ADME, organism-based", "design": "dose 20 mg/kg, route intravenous", "settings": "rat, read-out: Plasma levels", "how_it_was_run": "as §1"}, "[26]": {"assay": "Compound was tested for percent of oral bioavailability in mice; 56-74", "type": "ADME, organism-based", "settings": "mouse, in vivo, read-out: Bioavailabiility", "how_it_was_run": "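Male Cox mice given water and liquid diet overnight; 20 mg/kg in saline (2 mg/mL) sc or orally; urine from collection cages plus bladder contents over 2 h; activity by agar well assay with Bacillus subtilis ATCC 6633. Bioavailability from percent dose excreted in urine after oral vs parenteral dosing.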"}, "Streptococcus pyogenes [27]": {"system": "Streptococcus pyogenes", "assay": "Minimum inhibitory concentration against Streptococcus pyogenes C203", "type": "functional"}, "Haemophilus influenzae [28]": {"system": "Haemophilus influenzae", "assay": "Minimum inhibitory concentration against sens CL strain of Haemophilus influenzae", "type": "functional"}, "Streptococcus pneumoniae [29]": {"system": "Streptococcus pneumoniae", "assay": "Minimum inhibitory concentration against Park strain of Streptococcus pneumoniae"}, "[30]": {"assay": "Area under plasma concentration vs time curve observed in Rhesus monkeys after oral administration of single 30 mg/kg dose", "type": "ADME, organism-based, Macaca mulatta", "design": "dose 30 mg/kg, route oral", "settings": "rhesus monkey", "how_it_was_run": "as §4"}, "[31]": {"assay": "Minimum inhibitory concentration against N9 strain of Shigella sonnei", "type": "functional"}, "[32]": {"assay": "Dose in urine (24-h urine excretion) in female mongrel dogs after oral administration of single 15 mg/kg dose", "type": "ADME, organism-based, Canis lupus familiaris", "design": "dose 15 mg/kg, route oral", "settings": "dog", "how_it_was_run": "(§5)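 Female mongrel dogs (n=6), bladder catheter; urine collected at intervals after single 15 mg/kg iv or oral solution dose, frozen; antibiotic activity by disk-plate agar diffusion against E. coli MB 3804 with standards in pH 6.0 buffer; percent of dose recovered in urine.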"}, "[33]": {"assay": "Dose in urine (24-h urine excretion) in female mongrel dogs after iv administration of single 15 mg/kg dose", "type": "ADME, organism-based, Canis lupus familiaris", "design": "dose 15 mg/kg, route intravenous", "settings": "dog", "how_it_was_run": "as §5"}},
  "data": [
    {"smiles": "O=C(COc1ccccc1)N[C@@H]1C(=O)N2C(C(=O)O)=C(Cl)CS[C@H]12", "values": [
      {"measurement": "concentration at 1 h", "setting": "[1]", "result": 18400, "unit": "ng/mL"},
      {"measurement": "MIC", "setting": "Streptococcus pyogenes [2]", "result": 0.06, "unit": "µg/mL"},
      {"measurement": "AUC", "setting": "Canis familiaris [3]", "result": 57.5, "unit": "µg·h/mL"},
      {"measurement": "dose excreted", "setting": "[4]", "result": 43.8, "unit": "%"},
      {"measurement": "MIC", "setting": "Staphylococcus aureus [5]", "result": 0.25, "unit": "µg/mL"},
      {"measurement": "AUC at 3 h", "setting": "[6]", "result": 51400, "unit": "ng·h/mL"},
      {"measurement": "bioavailability", "setting": "[7]", "result": 13.1, "unit": "%"},
      {"measurement": "MIC", "setting": "Staphylococcus aureus [8]", "result": 16, "unit": "µg/mL"},
      {"measurement": "MIC", "setting": "Escherichia coli", "result": 64, "unit": "µg/mL"},
      {"measurement": "MIC", "setting": "[9]", "result": 0.25, "unit": "µg/mL"},
      {"measurement": "AUC", "setting": "[10]", "result": 38000, "unit": "ng·h/mL"},
      {"measurement": "half-life", "setting": "[11]", "result": 30, "unit": "min"},
      {"measurement": "bioavailability", "setting": "[12]", "result": 23.1, "unit": "%"},
      {"measurement": "MIC", "setting": "Klebsiella aerogenes", "result": "> 128", "unit": "µg/mL"},
      {"measurement": "MIC", "setting": "Salmonella", "result": "> 128", "unit": "µg/mL"},
      {"measurement": "MIC", "setting": "Staphylococcus aureus [13]", "result": 0.25, "unit": "µg/mL"},
      {"measurement": "dose excreted", "setting": "[14]", "result": 10.1, "unit": "%"},
      {"measurement": "AUC", "setting": "Canis familiaris [15]", "result": 1000, "unit": "µg·min/mL"},
      {"measurement": "concentration at 2 h", "setting": "[16]", "result": 4600, "unit": "ng/mL"},
      {"measurement": "concentration at 40 min", "setting": "[17]", "result": 25200, "unit": "ng/mL"},
      {"measurement": "concentration at 20 min", "setting": "[18]", "result": 39100, "unit": "ng/mL"},
      {"measurement": "MIC", "setting": "Staphylococcus aureus [19]", "result": 8, "unit": "µg/mL"},
      {"measurement": "MIC", "setting": "Haemophilus influenzae [20]", "result": 2, "unit": "µg/mL"},
      {"measurement": "MIC", "setting": "Klebsiella pneumoniae", "result": 128, "unit": "µg/mL"},
      {"measurement": "MIC", "setting": "Streptococcus pneumoniae [21]", "result": 0.06, "unit": "µg/mL"},
      {"measurement": "bioavailability", "setting": "[22]", "result": 30, "unit": "%"},
      {"measurement": "concentration at 5 min", "setting": "[23]", "result": 66, "unit": "µg/mL"},
      {"measurement": "MIC", "setting": "[24]", "result": 4, "unit": "µg/mL"},
      {"measurement": "concentration at 3 h", "setting": "[25]", "result": 500, "unit": "ng/mL"},
      {"measurement": "bioavailability", "setting": "[26]", "result": 56, "unit": "%"},
      {"measurement": "MIC", "setting": "Streptococcus pyogenes [27]", "result": 0.125, "unit": "µg/mL"},
      {"measurement": "MIC", "setting": "Haemophilus influenzae [28]", "result": 1, "unit": "µg/mL"},
      {"measurement": "MIC", "setting": "Streptococcus pneumoniae [29]", "result": 0.125, "unit": "µg/mL"},
      {"measurement": "AUC", "setting": "[30]", "result": 5000, "unit": "ng·h/mL"},
      {"measurement": "MIC", "setting": "[31]", "result": "> 128", "unit": "µg/mL"},
      {"measurement": "dose excreted", "setting": "[32]", "result": 18, "unit": "%"},
      {"measurement": "dose excreted", "setting": "[33]", "result": 48, "unit": "%"}
    ]}
  ]
}
